# Screening data from PubChem BioAssay.
# FN deposit inh: fibronectin deposition inhibition; inhibition, % at 12.6 µM; AH1F fibroblasts, Alexa488-fibronectin deposition fluorescence, overnight; hit rate 0.086% among 350,000;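 active means mean inhibition across replicates of 30% or more, regardless of how many single replicates reach that level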;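 further: positive control wells lacked labelled fibronectin entirely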
#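 Material: AH1F fibroblasts assembling fluorescent fibronectin matrix; amount: 10000 AH1F cells/well; medium: DMEM, 2% serum; reagent: Alexa488-fibronectin, 24 nM final in well; dosing: single compound dose, delivered by pin transfer; incubation: 1 h adhesion, overnight exposure; detection: fluorescence after three HBSS washes, excitation 485 nm, emission 525 nm; measure: fibronectin deposition inhibition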
# PGC1a acetyl inh: modulators of PGC1a acetylation. inhibition, % at 15.6 µM. hit rate 0.17% among 350,000. U2OS PGC1a acetylation, AlphaScreen anti-acetyl-lysine; with virally co-expressed GCN5 acetyltransferase;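 active means every replicate shows inhibition of at least 40%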;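 further: 0% = neutral control wells and 100% = positive control wells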
# PAX8 reporter: lowers PAX8-driven luciferase in RMG-I cells. RMG-I TPO-luciferase reporter, SteadyGlo, 24 h. inhibition, % at 12.6 µM. AID 652154. hit rate 1.2% among 360,000;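 active means mean replicate inhibition at least 60% with every replicate also reaching 60%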;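 further: luciferase light reporting Pax8 driven TPO promoter activity; plate controls were median of neutral control wells for no effect and mitoxantrone controls for full effect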
# EWS-Fli block: EWS/Fli transcriptional activity inhibition. A673 NR0B1-luciferase reporter, viability-normalised. inhibition, % at 12.6 µM. hit rate 0.67% among 350,000;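 active means mean inhibition of at least 50% after viability correction, with every replicate also passing that limit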;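 further: firefly luciferase signal divided by Alamar Blue viability fluorescence both relative to DMSO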
# FGF22 binding-1: binders of recombinant human FGF22 by thermal shift. Q9HCT0. SYPRO orange fluorescence; percent of sucrose octasulfate shift, DMSO zero. activity (Tm shift, normalised), % at 9.99 µM. hit rate 1.5% among 340,000. AID 651658;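 active means mean Tm shift, scaled 0 neutral to 100 positive control, at about 1.3% or above, every replicate too, limit read from the data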
# Target sequence (Q9HCT0 whole entry, looked up): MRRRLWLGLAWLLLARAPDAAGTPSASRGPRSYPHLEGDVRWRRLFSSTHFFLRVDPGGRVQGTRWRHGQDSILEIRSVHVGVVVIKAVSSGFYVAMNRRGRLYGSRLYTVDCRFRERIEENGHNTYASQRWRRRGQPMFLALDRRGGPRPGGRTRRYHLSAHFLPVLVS
# Env fusion inh: blocks HIV Env-driven cell-cell fusion; HeLa-JRFL Env/CEM21 cell fusion, luciferase; AID 651610; hit rate 1.1% among 360,000; inhibition, % at 12.3 µM;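 active means mean replicate inhibition score of at least 50 and every replicate individually at or above 50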;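 further: 0% = plate neutral controls and 100% = maraviroc near 300 nM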
# FGF22 binding-2: binders of human FGF22 by thermal shift; thermal shift activity, °C (ΔTm) at 38 µM; shares compounds with FGF22 binding-1; hit rate 2% among 1,000; recombinant FGF22 thermal shift, SYPRO orange fluorescence;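 active means fitted rise in melting shift crosses a set limit at or below the top valid dose tested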
# FGF22 TSA DP: binders of human FGF22 by thermal shift; 50 tested, under 10 active; Thermal shift assay, SYPRO orange, melting temperature shift; Tm shift (activity), % at 38 µM; shares compounds with FGF22 binding-1;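 active means compounds whose fitted dose curve of melting temperature shift rises past a set threshold within the tested doses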
# SYPRO no-protein: counter-screen for FGF22 binders: compound-only thermal shift, no protein; AID 743019; compound-only SYPRO orange thermal shift counter-screen; AC50, µM (titrated, usually from 38 µM); hit rate 2% among 1,000; shares compounds with FGF22 binding-1;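 active means rising signal whose fitted curve reaches the 0.54 level within the top valid dose, showing a melting point, actives reach about 13 µM in these data; inactive means the rest, including activity in the opposite direction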; further: value is where the raw curve crosses a fixed level and not half-maximal
# The depositor's hits bear a star; i = inactive; nt = no result given; ! = not confirmed by another sample; [ ] = remark or other dose. Sampled rows, rich in hits. Any-hit rate of the full collection: about 3.1%.
SMILES,FN deposit inh,PGC1a acetyl inh,PAX8 reporter,EWS-Fli block,FGF22 binding-1,Env fusion inh,FGF22 binding-2,SYPRO no-protein,others
Cc1noc(C)c1S(=O)(=O)N(C)C[C@@H]1Oc2ccc(NS(=O)(=O)c3ccc(F)cc3)cc2CC(=O)N([C@H](C)CO)C[C@H]1C,nt,-3,nt,-3,0,0[16.7 µM],nt,nt,
CC(C)CCNC(=O)c1onc(CSc2ccncc2)c1C(=O)NCCC(C)C,4,nt,3,16,18*,-4,0.095,8.3µM*,
C[C@H](CO)N1C[C@H](C)[C@@H](CN(C)C(=O)Nc2ccc(C(F)(F)F)cc2)Oc2c(NS(=O)(=O)c3ccc(Cl)cc3)cccc2C1=O,nt,-1,nt,0,0,nt,nt,nt,
COc1ccc(S(=O)(=O)N(C)C[C@@H]2Oc3ccc(NC(=O)C4CC4)cc3C(=O)N([C@H](C)CO)C[C@H]2C)cc1,nt,8,19,16,0,nt,nt,nt,
C[C@H]1CN([C@@H](C)CO)C(=O)Cc2cc(NS(=O)(=O)c3ccc(F)cc3)ccc2O[C@@H]1CN(C)Cc1ccc(-c2ccccc2)cc1,nt,0,17,2,nt,-19[16.7 µM],nt,nt,
COc1ccc2c3c(n(C)c2c1)[C@H](CO)N(C(C)=O)CC31CN(C(=O)Nc2ccccc2F)C1,nt,4,nt,6,0,nt,nt,nt,
CCCN(CCC)CC(C)(C)NS(=O)(=O)c1ccc(Cl)cc1,0,-10,0,2,1.4*,6,-0.022,i,
C[C@@H]1CN([C@H](C)CO)C(=O)CCCn2nncc2CO[C@H]1CN(C)S(=O)(=O)c1ccc(F)cc1,4,0,-2,6,1.2*!,nt,0,i,
O=C(C[C@@H]1CC[C@H]2[C@@H](COC[C@@H](O)CN2CC2CCOCC2)O1)NCC1CCCCC1,0,-5,-11,5,7.9*,nt,-0.032,i,
CCCNC(=O)NC[C@H]1[C@@H](c2ccc(C3=CCCC3)cc2)[C@H](CO)N1C(C)=O,10,7,1,-2,nt,nt,nt,nt,
COc1ccccc1CNC(=O)C[C@H]1CC[C@@H]2[C@H](COC[C@H](O)CN2C(=O)Nc2ccc(Cl)cc2)O1,-12,4,-67,-94,17*,nt,-0.099,i,
CS(=O)(=O)C1=NN2C(=N)/C(=C\c3ccc(OC(=O)c4ccco4)cc3)C(=O)N=C2S1,6,-8,-8,2,0,9,nt,nt,
Cc1cc(C)cc(N(CC(=O)NC2CCC(C)CC2)S(=O)(=O)c2c(C)noc2C)c1 (stereo unspecified),18,4,-2,16,1.4*,1,-0.055,i,
O=C(C[C@@H]1CC[C@H]2[C@@H](COC[C@@H](O)CN2CCc2ccccc2)O1)NCc1ccccc1,-7,-7,-4,-2,0,8[16.7 µM],nt,nt,
Cc1noc(C)c1S(=O)(=O)Nc1ccc2c(c1)CC(=O)N([C@@H](C)CO)C[C@H](C)[C@H](CN(C)Cc1ccncc1)O2,nt,5,-12,-2,0,-1[16.7 µM],nt,nt,
NS(=O)(=O)c1cc(C(=O)NC2CCSc3ccccc32)ccc1Cl (stereo unspecified),-3,nt,4,-10,1.8*,-7,0.068,i,
C[C@@H]1CCCCO[C@@H](CN(C)S(=O)(=O)c2ccccc2)[C@@H](C)CN([C@@H](C)CO)C(=O)c2cc(NC(=O)Nc3ccc(F)cc3)ccc2O1,nt,1,5,6,-1,16[16.7 µM],nt,nt,
CS(=O)(=O)N1CC2(C1)[C@H](c1ccccc1)[C@@H](CO)N2Cc1ccccc1,4,-3,11,-1,0,nt,nt,nt,
COc1cc(/C=C2\CCn3c2nc2cc(C(=O)O)ccc2c3=O)ccc1OC(F)F,3,11,-12,2,1.4*,9,0.17,i,
Cc1ccccc1-n1ncc2c1CC(C)(C)CC2NC(=O)C1CCC1 (stereo unspecified),-1,-3,-1,nt,1.4*,5,0.088,i,
